# SUMO Mot1 rescue = blocks SUMOylation pathway, rescuing yeast Mot1-301 growth | growth rescue, % at 18.8 µM | S. cerevisiae Mot1-301 growth rescue, ATP luminescence, 38.5C; percent above DMSO median, 100 means doubled | hit rate 1% among 320,000;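 active means every valid replicate shows activation above 250% relative to neutral control wells; inactive means the rest, any valid replicate at or below 250%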;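 further: OY570 slx delta 5 strain wells were the positive control but not used for scaling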
# hERG protect = hERG (human) protection from proarrhythmic block; CHO-hERG, FluxOR thallium flux, dofetilide IC70 present; Q12809; activation (rescue from dofetilide block), less the hit threshold, % at 10 µM; hit rate 0.51% among 310,000; AID 1511;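 active means activation above the mean of controls blocked by dofetilide plus 5 SD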;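 further: thallium influx through hERG after potassium depolarization seen as dye fluorescence rise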
# KCNQ1 pot = potentiators or activators of human KCNQ1 potassium channel; B-score at 10 µM; AID 2648; P51787; hit rate 0.35% among 310,000; CHO-K1 KCNQ1, thallium flux FluxOR fluorescence; stronger effect = higher value;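 active means fluorescence ratio B-score, a plate-corrected score, at least three library SD, with initial intensity B-score within 5 SD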
#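 Doses: Single concentration per compound, DMSO matched to controls | Test system: KCNQ1-transfected CHO-K1 cells | Timing: 90 min dye loading and 20 min compound exposure, both at room temperature | Measured by: Kinetic FluxOR thallium fluorescence, 10-s 1-Hz baseline, 110-s post-stimulus read | Medium: Assay buffer with matched DMSO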
# AI-2 QS modul = modulators of Vibrio harveyi AI-2 quorum sensing system; AID 2094; Vibrio harveyi JMH597 AI-2 luminescence/OD600 ratio, 9 h; stronger effect = lower value; strain lacks LuxN and CqsS sensors; 0 = neutral-control median; hit rate 0.4% among 300,000; activity change, % at 7.5 µM; in the data active means activity change below about -75%, passing the limit was not always enough; inconclusive means no clear call, values can overlap the other calls;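 further: luminescence divided by OD600 gain over 9 h not by final OD600 alone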
# KCNQ1 inh = blocks the human KCNQ1 potassium channel; P51787; CHO-K1 KCNQ1, FluxOR thallium flux fluorescence; stronger effect = higher value; B-score at 10 µM; hit rate 1.3% among 310,000;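 active means compounds whose thallium flux B-score, printed positive for inhibition, exceeds three library SD while starting fluorescence stays within three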;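 further: channel opened by potassium depolarization with thallium stimulus after 20 min compound exposure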
# Cl transport mod = KCC2 (human) Cl- transport modulation; Q9H2X9; KCC2 cells, thallium flux FluoZin-2 fluorescence; B-score of Tl+ flux slope (higher = more flux/activation; lower = inhibition) at 10 µM; hit rate 2.2% among 190,000;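 active means thallium flux slope and its plate-corrected score both differing from the plate sample mean at a set confidence after two filtering rounds, in either direction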;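 further: slope of fluorescence scaled to starting intensity during 10 to 20 s after thallium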
# KCC2 sec1 = KCC2 (human) modulation, secondary assay. shares compounds with Cl transport mod. HEK293-KCC2, thallium flux, FluoZin2 fluorescence; stronger effect = higher value. normalised thallium flux (F/F0 slope) at 10 µM. hit rate 15% among 3,700. AID 1713;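 active means thallium flux slope above the same plate's solvent-only control mean plus 3 SD; inconclusive means the two replicate wells disagree; inactive means no significant difference from solvent-only control wells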
# KCC2 bumet counter = bumetanide-insensitive thallium flux in KCC2 cells with ouabain, counter-screen. shares compounds with Cl transport mod. HEK293-KCC2 + bumetanide/ouabain, thallium flux FluoZin2; stronger effect = higher value. normalized thallium flux at 10 µM. hit rate 49% among 3,700. AID 1714;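 active means thallium entry rate above the same plate's blocked-transporter control wells by more than 3 SD; inconclusive means the two repeat wells disagree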;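 further: raw slope of fluorescence over initial fluorescence between 10 and 20 s after thallium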
# KCC2 sec2 = KCC2 (human) modulation, second secondary assay; shares compounds with Cl transport mod; normalized thallium flux at 10 µM; hit rate 23% among 3,700; HEK293-KCC2, thallium flux FluoZin2 fluorescence; actives lie on both sides; F/F0 rise rate, 10–20 s post-thallium;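 active means thallium flux slope more than 3 SD above or below the plate's solvent-only control mean, mostly below; inconclusive means the two repeat wells disagreed; inactive means no significant shift from solvent-only controls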;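 further: raw slope with 0.1% DMSO as baseline and bumetanide as block control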
# HEK counter1 = counter-screen for KCC2 modulators: effect in parental HEK293 cells; shares compounds with Cl transport mod; thallium flux FluoZin2, ouabain; baseline-ratio fluorescence slope, 10–20 s after thallium; thallium flux rate (normalised fluorescence) at 10 µM; hit rate 46% among 3,700; AID 1716;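 active means thallium flux rate significantly above the same plate's solvent-only control wells, beyond their mean plus 3 SD; inconclusive means the two replicate wells gave conflicting results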
# KCC2 retest ouab = modulates human KCC2 on retest with ouabain | shares compounds with Cl transport mod | HEK293-KCC2, thallium flux FluoZin2 fluorescence; bidirectional: low = inhibitor, high = activator | raw Tl+ flux slope (below DMSO = inhibition, above = activation) at 10 µM | hit rate 48% among 3,700 | AID 1717;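 active means thallium flux slope beyond 3 SD from same-plate DMSO control mean in most replicates, usually higher, sometimes lower; inconclusive means repeat tests gave conflicting results; inactive means no significant difference from controls in most replicates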;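 further: slope of initial-normalized fluorescence between seconds 10 and 20 after thallium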
# HEK counter2 = acts in parental HEK cells, second KCC2 counter-screen | shares compounds with Cl transport mod | HEK293 parental, thallium flux FluoZin-2 fluorescence slope | thallium flux slope at 10 µM | hit rate 33% among 3,700 | AID 1718;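 active means thallium flux slope above the same plate's solvent-control mean plus 3 SD in both duplicate wells; inconclusive means duplicate wells that disagreed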;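 further: run without ouabain in cells lacking the KCC2 cotransporter; slope of fluorescence scaled to its starting value between 10 and 20 s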
# * hit, by the source's call; i = inactive; ? = inconclusive; . = not tested or not shown. A selection: hits, their analogues and other compounds. The true share with any hit is near 4.2%.
SMILES,SUMO Mot1 rescue,hERG protect,KCNQ1 pot,AI-2 QS modul,KCNQ1 inh,Cl transport mod,KCC2 sec1,KCC2 bumet counter,KCC2 sec2,HEK counter1,KCC2 retest ouab,HEK counter2
COc1ccc2nc(N/C(N)=N/C(=S)Nc3cccc(C)c3)nc(C)c2c1,.,-8,i,29,i,-0.21,.,.,.,.,.,.
COc1cccc(C(=O)Oc2ccc(/C=N/NC(=O)c3ccncc3)cc2OC)c1,112,-5,i,-1,i,.,.,.,.,.,.,.
Cc1sc2ncnc(Sc3nnnn3-c3ccccc3)c2c1C,-14,-10,i,17,i,0.48,.,.,.,.,.,.
CN1CCN(S(=O)(=O)c2cccc(C(=O)Nc3nc(-c4ccccc4)cs3)c2)CC1,3,-18,i,6,i,-3*,0.018,0.0044,0.027,?,0.014,0.01
O=C(COC(=O)c1cnccn1)c1cccc([N+](=O)[O-])c1,-6,4,i,.,i,1.1,.,.,.,.,.,.
Cc1cc2ccccn2c1C(=O)c1nc(N2CCOCC2)ncc1Cl,26,-18,i,19,i,-3.8*,0.0073,?,0.026*,0.0074,0.017*,0.0098
COc1cc(CCC(=O)OCC(=O)Nc2ccc(C)cc2Cl)cc(OC)c1OC,-6,1,i,14,i,.,.,.,.,.,.,.
CCCC(=O)NC(c1ccc2c(c1)OCO2)c1cc(Cl)c2cccnc2c1O (configuration not stated),.,-6,i,27,i,4.1*,0.0076,0.0057,0.03,0.0067,0.02,0.0086
Cn1c(C(=O)NCCN2CCN(c3ccccc3F)CC2)cc2c(=O)n(C)c3ccccc3c21,-22,-18,i,-5,i,-4.7*,0.005,0.0048,0.022*,0.0076,?,0.011
c1ccc(C2Oc3ccccc3C3CC(c4cccs4)=NN32)cc1 (configuration not stated),7,-4,i,35,i,9.3*,0.01,0.046*,0.037,0.06*,0.055*,0.02*
O=[N+]([O-])c1ccc(N2CCN(S(=O)(=O)c3ccccc3)CC2)cc1,-13,-5,i,24,i,.,.,.,.,.,.,.
CCn1c(-c2cc(-c3ccc(C)cc3)nc3ccccc23)n[nH]c1=S,203,-1,i,23,i,7.9*,?,0.049*,0.036,0.015*,0.039*,0.017*
O=C(NCCc1ccccc1)C1CCC(=O)N1CCc1ccccc1 (configuration not stated),8,-5,i,12,i,.,.,.,.,.,.,.
O=C(CSc1nnc(-c2ccc(O)cc2)n1Cc1ccco1)N1CCc2ccccc2C1,7,-7,i,27,i,-3.7*,0.0071,0.004,0.023*,0.0069,0.013*,0.0099
COc1ccc(/C=C/C(=O)NC(=S)N2CCSCC2)cc1,1,-8,i,15,i,8.7*,0.018,0.034*,0.035,0.016*,0.025*,0.017*
CC(C)CC(=O)Nc1nnc(SCC(=O)Nc2nccs2)s1,0,-4,i,2,i,.,.,.,.,.,.,.
CCOc1ccccc1CN1CCNC(=O)C1CC(=O)NC1CCCCCCC1 (configuration not stated),-6,-5,i,34,i,.,.,.,.,.,.,.
COc1cccc(NC(=O)CSc2nnnn2C2CCCCC2)c1,.,-9,i,10,i,.,.,.,.,.,.,.
CCN(CC)C(=O)CSc1nnc(-c2ccccn2)n1Cc1ccccc1,-10,-10,i,16,i,.,.,.,.,.,.,.
NS(=O)(=O)c1ccc(CCn2c(=S)[nH]c3ccc(F)cc3c2=O)cc1,0,-11,i,51,i,3.1*,?,0.0072,0.03,0.0093*,0.02,0.011*
Cc1ccc(NC(=O)c2ccccc2)cc1,11,-13,i,15,i,0.36,.,.,.,.,.,.
O=C(O)c1ccc(OCc2ccc(C(=O)O)o2)cc1,5,-7,i,28,i,.,.,.,.,.,.,.
COc1ccc(-n2nnnc2S(=O)(=O)Cc2ccc(C(=O)O)cc2)cc1,-9,-17,i,-49,i,-0.66,.,.,.,.,.,.
CC1=CC(C)(C)n2c(O)c(N=NC(N)=S)c3cc(C)cc1c32,-6,-6,i,7,i,8.7*,0.012*,0.033*,0.03,0.016*,?,0.011*
CCCN1CCC(NC23CC4CC(CC(C4)C2)C3)CC1,-30,-7,i,28,i,.,.,.,.,.,.,.
SMILES,SUMO Mot1 rescue,hERG protect,KCNQ1 pot,AI-2 QS modul,KCNQ1 inh,Cl transport mod,KCC2 sec1,KCC2 bumet counter,KCC2 sec2,HEK counter1,KCC2 retest ouab,HEK counter2
C(=N\Nc1nc(-c2ccccc2)cs1)/c1ccco1,23,-14,i,7,i,-4.3*,0.009,0.0053,?,0.0086,0.015*,0.012
N[C@@H](Cc1cc(I)c(Oc2ccc(O)c(I)c2)c(I)c1)C(=O)O,9,-5,i,52,i,-2.2,.,.,.,.,.,.
Cc1ccnc2nc(C(=O)OC(C)C(=O)NCc3ccccc3)nn12 (configuration not stated),-7,.,.,.,.,.,.,.,.,.,.,.
COc1ccc(NC(=O)CC2C(=O)N(C)C(=S)N2Cc2ccc3c(c2)OCO3)cc1 (configuration not stated),-8,-6,i,4,i,7.3*,0.0081,0.006,0.033,0.0041,0.019,0.012
Cc1ccc(-n2c(C(C)C)nc3oc4ccccc4c(=O)c3c2=O)cc1,-16,-2,i,.,i,-1.4,.,.,.,.,.,.
COCCn1c(-c2ccc(Cl)cc2Cl)nc2c(c(=O)c3ccccc3n2C)c1=O,-8,-8,i,29,i,-3.4*,0.006,0.0047,0.024*,?,0.013*,0.0096
COc1ccc(CC(=O)NNC(=O)COc2ccc(Br)cc2C)cc1OC,-17,-7,i,2,i,0.62,.,.,.,.,.,.
